The record followed here is ChEMBL document CHEMBL1649148, “Steady-state pharmacokinetics of abacavir in plasma and intracellular carbovir triphosphate following administration of abacavir at 600 milligrams once daily and 300 milligrams twice daily in human immunodeficiency virus-infected subjects” (Antimicrob Agents Chemother, 2009).

Common to all, as to assay type: ADME, organism-based
For series [1], the species on record is Homo sapiens. The experiment in a line: Ratio of AUC in HIV infected female patient assessed as assessed as carbovir-triphosphate level per million cells to AUC in HIV infected female patient at 300 mg BID by HPLC/MS/MS analysis. Conditions: in vivo. Summed up: (§1)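 Per-subject ratio of intracellular CBV-TP AUC0-24 (PBMC, fmol/million cells, LC-MS/MS) to plasma abacavir AUC0-24 (HPLC-MS/MS), both by noncompartmental analysis from serial samples over 24 h on days 1 and 11 of oral 600 mg QD or 300 mg BID dosing in fasted HIV-1-infected adults.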

In series [2] the test system is Homo sapiens. The series is described as follows: (§2) Drug level at the end of dosing interval in HIV infected patient at 600 mg QD by HPLC/MS/MS analysis. Conditions: in vivo. Summed up: (§3)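 Plasma abacavir at steady state in HIV-1-infected adults dosed orally 600 mg QD or 300 mg BID under fasting, serial samples predose to 24 h (plus 1 h) on days 1 and 11; validated HPLC-MS/MS, calibration 2.5–2,500 ng/ml; noncompartmental parameters from actual times, BID AUC0-24 taken as 2 × AUC0-τ.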

Series [3] is filed under the species Homo sapiens. The series is described as follows: Ratio of AUC in HIV infected female patient assessed as carbovir-triphosphate level per million cells to AUC in HIV infected female patient at 600 mg QD by HPLC/MS/MS analysis. Conditions: in vivo. Summed up: as §1
The species entered for series [4] is Homo sapiens. The experiment in a line: Ratio of AUC in HIV infected patient assessed as carbovir-triphosphate level per million cells to AUC in HIV infected patient at 600 mg QD by HPLC/MS/MS analysis. Conditions: in vivo. The procedure, abridged:
as §1

Series [5] can be described thus: (§4) AUC (0 to 24 hrs) in HIV infected patient at 600 mg QD by HPLC/MS/MS analysis. Conditions: human, plasma. Also on record: dose 600 mg, time < 24 hr. The procedure, abridged:
as §3

A short description of series [6]: AUC (0 to 24 hrs) in HIV infected patient at 300 mg BID by HPLC/MS/MS analysis. Conditions: human, plasma. Set-up: time < 24 hr, dose 300 mg. The procedure, abridged:
as §3

For series [7], the system named is Homo sapiens. The experiment in a line: (§5) Drug level at the end of dosing interval in HIV infected patient at 300 mg BID by HPLC/MS/MS analysis. Conditions: in vivo. Summed up:
as §3

A short description of series [8]: as §4. Also on record: time < 24 hr, dose 600 mg. Conditions: male, human, plasma. Summed up:
as §3

The test system of series [9] is Homo sapiens. Described as §5. Conditions: in vivo. The procedure, abridged:
as §3
The source holds these as a separate data set.

Series [10] can be described thus: Cmax in HIV infected patient at 300 mg BID by HPLC/MS/MS analysis. Set-up: dose 300 mg. Conditions: human, in vivo. Summed up: as §3
Series [11] is filed under the species Homo sapiens. The series is described as follows: Ratio of AUC in HIV infected patient assessed as assessed as carbovir-triphosphate level per million cells to AUC in HIV infected patient at 300 mg BID by HPLC/MS/MS analysis. Conditions: in vivo. The procedure, abridged: as §1
Series [12] deals with Homo sapiens. The description is as §2. Conditions: in vivo. The procedure, abridged: as §3
This is another data set of the same source.

The species entered for series [13] is Homo sapiens. The experiment in a line: Ratio of AUC in HIV infected male patient assessed as assessed as carbovir-triphosphate level per million cells to AUC in HIV infected male patient at 300 mg BID by HPLC/MS/MS analysis. Conditions: in vivo. The procedure, abridged: as §1
The test system of series [14] is Homo sapiens. Described as §2. Conditions: in vivo. The procedure, abridged:
as §3
The source holds these as a separate data set.

For series [15], the species on record is Homo sapiens. The experiment in a line: Ratio of AUC in HIV infected male patient assessed as carbovir-triphosphate level per million cells to AUC in HIV infected male patient at 600 mg QD by HPLC/MS/MS analysis. Conditions: in vivo. Summed up: as §1
Series [16] deals with Homo sapiens. The description is as §5. Conditions: in vivo. The procedure, abridged:
as §3
The source holds these as a separate data set.

The nature of series [17]: Cmax in HIV infected patient at 600 mg QD by HPLC/MS/MS analysis. Set-up: dose 600 mg. Conditions: human, in vivo. The procedure, abridged: as §3
Series [18] has as its system Homo sapiens. The series is described as follows: (§6) Drug level at end of dosing interval in HIV infected patient assessed as carbovir-triphosphate level per million cells at 300 mg BID by HPLC/MS/MS analysis. Conditions: in vivo. Summed up: (§7)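 Steady-state crossover in HIV-1-infected adults, oral abacavir 600 mg QD or 300 mg BID, fasted ≥10 h before and 2 h after dosing; blood drawn predose and 2–24 h postdose on days 1 and 11. PBMC isolated, counted in duplicate, lysed in ice-cold 70% methanol; CBV-TP measured by LC-MS/MS after anion exchange and alkaline phosphatase hydrolysis, converted to fmol/million cells; noncompartmental analysis.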

Series [19] is filed under the species Homo sapiens. The series is described as follows: (§8) AUC (0 to 24 hrs) in HIV infected patient assessed as carbovir-triphosphate level per million cells at 600 mg QD by HPLC/MS/MS analysis. Also on record: dose 600 mg, time < 24 hr. Conditions: in vivo. Summed up:
as §7

The species named for series [20] is Homo sapiens. The series is described as follows: (§9) Cmax in HIV infected patient assessed as carbovir-triphosphate level per million cells at 600 mg QD by HPLC/MS/MS analysis. Also on record: dose 600 mg. Conditions: in vivo. Summed up: as §7
For series [21], the species on record is Homo sapiens. Described as §9. Set-up: dose 600 mg. Conditions: in vivo. The procedure, abridged: as §7
The source holds these as a separate data set.

The species entered for series [22] is Homo sapiens. The experiment in a line: (§10) Cmax in HIV infected patient assessed as carbovir-triphosphate level per million cells at 300 mg BID by HPLC/MS/MS analysis. Also on record: dose 300 mg. Conditions: in vivo. Summed up: as §7
The species named for series [23] is Homo sapiens. The description is as §10. Set-up: dose 300 mg. Conditions: in vivo. Summed up: as §7
This is another data set of the same source.

For series [24], the species on record is Homo sapiens. The series is described as follows: AUC (0 to 24 hrs) in HIV infected male patient assessed as carbovir-triphosphate level per million cells at 600 mg QD by HPLC/MS/MS analysis. Also on record: dose 600 mg, time < 24 hr. Conditions: in vivo. Summed up:
as §7

Series [25] concerns Homo sapiens. The description is as §6. Conditions: in vivo. The procedure, abridged:
as §7
This is another data set of the same source.

For series [26], the species on record is Homo sapiens. The description is as §10. Set-up: dose 300 mg. Conditions: in vivo. Summed up:
as §7
This is another data set of the same source.

For series [27], the species on record is Homo sapiens. The experiment in a line: AUC (0 to 24 hrs) in HIV infected female patient assessed as carbovir-triphosphate level per million cells at 300 mg BID by HPLC/MS/MS analysis. Set-up: dose 300 mg, time < 24 hr. Conditions: in vivo.
The species named for series [28] is Homo sapiens. The experiment in a line: (§11) AUC (0 to 24 hrs) in HIV infected patient assessed as carbovir-triphosphate level per million cells at 300 mg BID by HPLC/MS/MS analysis. Set-up: time < 24 hr, dose 300 mg. Conditions: in vivo. The procedure, abridged: as §7
Series [29] is filed under the species Homo sapiens. Described as §11. Also on record: dose 300 mg, time < 24 hr. Conditions: in vivo. Summed up:
as §7

Series [30] is filed under the species Homo sapiens. The series is described as §9. Set-up: dose 600 mg. Conditions: in vivo. The procedure, abridged: as §7
The source holds these as a separate data set.

For series [31], the species on record is Homo sapiens. The description is as §8. Set-up: dose 600 mg, time < 24 hr. Conditions: in vivo. Summed up: as §7
This is another data set of the same source.

`Nc1nc(NC2CC2)c2ncn([C@H]3C=C[C@@H](CO)C3)c2n1` [ABACAVIR]: the “Ratio AUC” value in the series filed under Homo sapiens [1] is reported as 105; in the series filed under Homo sapiens [3] it was 158; in the series filed under Homo sapiens [4], 123; in the series filed under Homo sapiens [11], 103; in the series filed under Homo sapiens [13], 102; in the series filed under Homo sapiens [15] it was 109. In addition, the Ct is 0.009 µg/mL in the series on Homo sapiens [2]; 0.026 µg/mL in the series with Homo sapiens [7]; 0.015 µg/mL with Homo sapiens [9]; 0.009 µg/mL in the series with Homo sapiens [12]; 0.008 µg/mL in the series on Homo sapiens [14]; 0.018 µg/mL in the series on Homo sapiens [16]. In addition, the AUC at 24 h in series [5] (female) was found to be 11700 ng·h/mL; in series [5], 8520 ng·h/mL; in [6] (female) it was 10900 ng·h/mL; in [6], 7900 ng·h/mL; in [6] (male) it was 6740 ng·h/mL; in series [8] it was 7260 ng·h/mL. Further, the Cmax in series [10] was determined as 1840 ng/mL; in series [10] (male), 1590 ng/mL; in [17] (female), 4830 ng/mL; in series [17], 3850 ng/mL; in [17] (male), 3430 ng/mL.

With `Nc1nc(=O)c2ncn([C@H]3C=C[C@@H](COP(=O)(O)OP(=O)(O)OP(=O)(O)O)C3)c2[nH]1` [CARBOVIR 5'-TRIPHOSPHATE, (-)-], the Ct in the series with Homo sapiens [18] is 37.2 fmol/10^6 cells; in the series with Homo sapiens [25], 18.7 fmol/10^6 cells. Moreover, the AUC in the series listed under Homo sapiens [19] was found to be 1051 h·fmol/million cells; in the series listed under Homo sapiens [24], 792 h·fmol/million cells; in the series listed under Homo sapiens [27], 1138 h·fmol/million cells; in the series listed under Homo sapiens [28] it was 814 h·fmol/million cells; in the series filed under Homo sapiens [29] it was 688 h·fmol/million cells; in the series filed under Homo sapiens [15], 1051 fmol·h. In the series filed under Homo sapiens [31], the AUC was determined as 1851 h·fmol/million cells. Besides, the Cmax in the series filed under Homo sapiens [20] was 114 fmol/10^6 cells; in the series filed under Homo sapiens [21], 86.5 fmol/10^6 cells; in the series filed under Homo sapiens [22], 82.5 fmol/10^6 cells; in the series filed under Homo sapiens [23], 49.3 fmol/10^6 cells; in the series filed under Homo sapiens [26], 58.5 fmol/10^6 cells; in the series filed under Homo sapiens [30] it was 198 fmol/10^6 cells.
